Shown are actives, neighbours in structure and some others; about 5.5% of the full set was active somewhere.
WT yeast gro inh – growth inhibition of WT yeast, mitochondrial fusion screen; mitochondrial fusion phenotypic screen, WT strain; inhibition, % at 10 µM; actives 2.1% (n = 190,000); AID 1362; in the data active = inhibition above about 58%; tested in S. cerevisiae
KCC2 mod – KCC2 (human) Cl- transport modulation; KCC2 cells, thallium flux FluoZin-2 fluorescence; B-score of Tl+ flux slope (higher = more flux/activation; lower = inhibition) at 10 µM; actives 2.2% (n = 190,000); AID 1456;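 active = thallium flux slope and its plate-corrected score both differing from the plate sample mean at a set confidence after two filtering rounds, in either direction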;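 also: slope of fluorescence scaled to starting intensity during 10 to 20 s after thallium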
Target sequence (Q9H2X9 whole entry, looked up): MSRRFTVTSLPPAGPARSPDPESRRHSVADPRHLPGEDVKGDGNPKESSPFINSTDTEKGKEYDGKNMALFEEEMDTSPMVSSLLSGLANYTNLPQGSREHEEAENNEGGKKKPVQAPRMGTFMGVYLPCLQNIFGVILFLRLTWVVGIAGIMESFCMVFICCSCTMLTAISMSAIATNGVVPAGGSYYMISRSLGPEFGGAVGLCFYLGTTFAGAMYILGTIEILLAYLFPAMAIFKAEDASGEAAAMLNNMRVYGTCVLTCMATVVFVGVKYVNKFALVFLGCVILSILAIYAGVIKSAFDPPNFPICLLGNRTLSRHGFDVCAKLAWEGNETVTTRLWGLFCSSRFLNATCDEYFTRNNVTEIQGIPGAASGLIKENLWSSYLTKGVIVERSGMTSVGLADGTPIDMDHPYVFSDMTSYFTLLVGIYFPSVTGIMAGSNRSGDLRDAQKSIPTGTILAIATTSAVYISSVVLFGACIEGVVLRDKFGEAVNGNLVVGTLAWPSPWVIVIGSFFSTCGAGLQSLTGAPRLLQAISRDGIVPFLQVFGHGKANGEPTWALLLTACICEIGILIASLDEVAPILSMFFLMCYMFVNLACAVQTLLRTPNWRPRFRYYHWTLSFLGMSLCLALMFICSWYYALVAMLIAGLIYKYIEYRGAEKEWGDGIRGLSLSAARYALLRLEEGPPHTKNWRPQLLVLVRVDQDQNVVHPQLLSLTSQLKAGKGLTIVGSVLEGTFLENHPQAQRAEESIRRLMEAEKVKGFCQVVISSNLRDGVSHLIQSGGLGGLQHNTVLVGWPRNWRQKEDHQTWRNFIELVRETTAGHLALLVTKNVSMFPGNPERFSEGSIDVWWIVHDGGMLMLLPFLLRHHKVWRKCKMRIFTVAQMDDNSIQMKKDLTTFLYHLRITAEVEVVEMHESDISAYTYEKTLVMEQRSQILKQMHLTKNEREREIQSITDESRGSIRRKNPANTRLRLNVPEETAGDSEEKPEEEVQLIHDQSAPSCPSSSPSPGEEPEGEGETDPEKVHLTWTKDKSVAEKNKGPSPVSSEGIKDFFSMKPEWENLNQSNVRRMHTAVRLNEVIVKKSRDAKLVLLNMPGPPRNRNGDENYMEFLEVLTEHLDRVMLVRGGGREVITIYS
RAM inhibit – blocks the yeast RAM network | S. cerevisiae dse1pr::URA3 reporter, 5-FOA growth OD615, 2 d; analog-sensitive cbk1-as2 kinase mutant strain | AID 868 | actives 1.8% (n = 190,000) | inhibition, % at 50 µM;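 active = inhibition above a set limit, 3 SD over mean compound inhibition, cut at about 8.4% in these data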;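 also: 0% = DMSO-only wells with no growth and 100% = 10 µM 1-NA-PP1 full growth; inhibition rescues growth on 5-FOA so higher OD means more RAM inhibition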
Yeast growth inh – yeast BB579 growth reduction in restrictive medium; actives 0.51% (n = 140,000); S. cerevisiae BB579 growth, OD615, 48 h; inhibition, % at 10 µM; AID 804;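 active = inhibition above a set limit, 3 SD over the mean compound inhibition, cut at about 44% in these data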
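Detection: OD615 turbidity measurement; Material: Saccharomyces cerevisiae DeaD strain BB579, replicative lifespan model yeast; Timing: 48 h exposure, 30 °C; Doses: single 10 µM dose; Medium: CSMM-D restrictive synthetic medium containing dextrose (glucose); Controls: amphotericin B at 10 µg/mL as positive control.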
Yeast life ext – yeast lifespan extension. inhibition of the nicotinamide effect, % at 10 µM. AID 775. actives 0.68% (n = 130,000). S. cerevisiae growth with nicotinamide, OD615; deaD strain in restrictive glucose medium;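 active = inhibition above a set limit, placed 3 SD over the median of all compounds, cut at about 26% in these data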;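 also: 0% = nicotinamide-treated wells and 100% = cells grown without nicotinamide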
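Test system: DeaD-strain S. cerevisiae / Buffer or medium: restrictive glucose medium / Also added: nicotinamide 1.5 mM / Doses: one concentration, 10 µM, DMSO 0.25% / Schedule: 48 h at 30 °C / Signal: OD615 measurement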
KCC2 sec1 – confirmation of human KCC2 transport modulators | normalised thallium flux (F/F0 slope) at 10 µM | actives 15% (n = 3,700) | shares compounds with KCC2 mod | HEK293-KCC2, thallium flux, FluoZin2 fluorescence; stronger effect = higher value | AID 1713;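 active = thallium flux slope above the same plate's solvent-only control mean plus 3 SD; inconclusive = the two replicate wells disagree; inactive = no significant difference from solvent-only control wells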
KCC2 bumet counter – bumetanide-insensitive thallium flux in KCC2 cells with ouabain, counter-screen; shares compounds with KCC2 mod; HEK293-KCC2 + bumetanide/ouabain, thallium flux FluoZin2; stronger effect = higher value; normalized thallium flux at 10 µM; actives 49% (n = 3,700);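 active = thallium entry rate above the same plate's blocked-transporter control wells by more than 3 SD; inconclusive = the two repeat wells disagree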;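 also: raw slope of fluorescence over initial fluorescence between 10 and 20 s after thallium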
KCC2 sec2 – KCC2 (human) modulation, second secondary assay; shares compounds with KCC2 mod; HEK293-KCC2, thallium flux FluoZin2 fluorescence; actives lie on both sides; F/F0 rise rate, 10–20 s post-thallium; normalized thallium flux at 10 µM; actives 23% (n = 3,700);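 active = thallium flux slope more than 3 SD above or below the plate's solvent-only control mean, mostly below; inconclusive = the two repeat wells disagreed; inactive = no significant shift from solvent-only controls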;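 also: raw slope with 0.1% DMSO as baseline and bumetanide as block control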
HEK counter1 – counter-screen for KCC2 modulators: effect in parental HEK293 cells; shares compounds with KCC2 mod; thallium flux FluoZin2, ouabain; baseline-ratio fluorescence slope, 10–20 s after thallium; thallium flux rate (normalised fluorescence) at 10 µM; actives 46% (n = 3,700);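 active = thallium flux rate significantly above the same plate's solvent-only control wells, beyond their mean plus 3 SD; inconclusive = the two replicate wells gave conflicting results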
KCC2 retest ouab – KCC2 (human) modulation, ouabain retest; actives 48% (n = 3,700); AID 1717; raw Tl+ flux slope (below DMSO = inhibition, above = activation) at 10 µM; HEK293-KCC2, thallium flux FluoZin2 fluorescence; bidirectional: low = inhibitor, high = activator; shares compounds with KCC2 mod;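 active = thallium flux slope beyond 3 SD from same-plate DMSO control mean in most replicates, usually higher, sometimes lower; inconclusive = repeat tests gave conflicting results; inactive = no significant difference from controls in most replicates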;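 also: slope of initial-normalized fluorescence between seconds 10 and 20 after thallium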
HEK293 Tl flux2 – acts in parental HEK cells, second KCC2 counter-screen | AID 1718 | HEK293 parental, thallium flux FluoZin-2 fluorescence slope | actives 33% (n = 3,700) | shares compounds with KCC2 mod | thallium flux slope at 10 µM;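 active = thallium flux slope above the same plate's solvent-control mean plus 3 SD in both duplicate wells; inconclusive = duplicate wells that disagreed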;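 also: run without ouabain in cells lacking the KCC2 cotransporter; slope of fluorescence scaled to its starting value between 10 and 20 s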
Active calls of the source: *.

How did COc1ccc(CCNc2oc(COc3ccccc3F)nc2C#N)cc1 do in these assays?
WT yeast gro inh: 35.3; RAM inhibit: 5.3; Yeast growth inh: -43.0; Yeast life ext: -9.0; KCC2 sec1: 0.00775; KCC2 bumet counter: 0.00341*; KCC2 sec2: 0.0338; HEK counter1: 0.00534*; KCC2 retest ouab: 0.0173*; HEK293 Tl flux2: 0.00984

Results for COc1ccc(NC(=O)CCCCCN2C(=O)CCC2=O)cc1Cl ?
WT yeast gro inh: -13.1; RAM inhibit: 2.9; Yeast growth inh: 8.2; Yeast life ext: -4.6; KCC2 sec1: 0.00914; KCC2 bumet counter: inconclusive; KCC2 sec2: 0.0344; HEK counter1: 0.00847; KCC2 retest ouab: 0.0226; HEK293 Tl flux2: 0.011

Results for Cc1csc(NC(=O)C2CC(=O)N(Cc3ccco3)C2)n1 (stereo not drawn) ?
WT yeast gro inh: 15.3; KCC2 mod: 2.83*; RAM inhibit: 2.4; KCC2 sec1: 0.00579; KCC2 bumet counter: 0.00458; KCC2 sec2: 0.0299; HEK counter1: 0.0078; KCC2 retest ouab: 0.0187; HEK293 Tl flux2: 0.00979

How did CC(N1CCOC1=O)S(=O)(=O)c1ccccc1 (stereo not drawn) do in these assays?
WT yeast gro inh: -4.0; KCC2 mod: 1.12; RAM inhibit: -0.7; Yeast growth inh: -6.2; Yeast life ext: -5.6

Results for NC(=S)N=Nc1c(O)[nH]c2c(Br)cc(Br)cc12 ?
WT yeast gro inh: 26.4; KCC2 mod: 25.2*; RAM inhibit: 2.6; KCC2 sec1: 0.00754; KCC2 bumet counter: 0.0266*; KCC2 sec2: 0.0397*; HEK counter1: 0.0183*; KCC2 retest ouab: 0.0357*; HEK293 Tl flux2: 0.0168*

What do the screens show for `COc1cccc(C2C(C(=O)OCc3ccccc3)=C(C)Nc3ncnn32)c1OC` (stereo not drawn)?
WT yeast gro inh: 5.3; RAM inhibit: 0.7; Yeast growth inh: -9.2; Yeast life ext: -6.7

What do the screens show for `CCCCCCCCC(=O)N/N=C/c1cccc(Br)c1`?
WT yeast gro inh: -3.0; KCC2 mod: 5.49*; RAM inhibit: 4.2; Yeast growth inh: -32.2; Yeast life ext: -0.6; KCC2 sec1: 0.00722; KCC2 bumet counter: inconclusive; KCC2 sec2: 0.0309; HEK counter1: 0.00792; KCC2 retest ouab: 0.0193; HEK293 Tl flux2: 0.0104

What do the screens show for `O=C(NC(=S)Nc1ccccc1[N+](=O)[O-])c1ccccc1`?
KCC2 mod: 17.8*; KCC2 sec1: 0.00757; KCC2 bumet counter: 0.0367*; KCC2 sec2: inconclusive; HEK counter1: 0.0197*; KCC2 retest ouab: 0.0346*; HEK293 Tl flux2: 0.0212*

Results for CC1Cc2ccccc2N1C(=O)CSc1nc(-c2ccco2)cc(C(F)(F)F)n1 (stereo not drawn) ?
WT yeast gro inh: 16.8; RAM inhibit: 4.6; Yeast growth inh: -67.6; Yeast life ext: -2.0; KCC2 sec1: 0.00835; KCC2 bumet counter: 0.0053; KCC2 sec2: 0.033; HEK counter1: 0.00772; KCC2 retest ouab: 0.0188; HEK293 Tl flux2: 0.0118

What do the screens show for `CSc1nc2ccc(Cl)cc2[nH]1`?
WT yeast gro inh: -8.8; KCC2 mod: 0.227; RAM inhibit: 0.6; Yeast growth inh: -30.7

How did COc1ccc(Nc2nc(-c3ccc(OC)cc3)cs2)cc1 do in these assays?
WT yeast gro inh: -2.6; KCC2 mod: -0.0489; RAM inhibit: 2.0

Results for Cc1ccc2c(Cl)cc(Cl)c(OCC(=O)Nc3cccc(S(=O)(=O)N(C)C)c3)c2n1 ?
WT yeast gro inh: 10.2; KCC2 mod: 7.87*; RAM inhibit: 2.5; Yeast growth inh: -19.6; Yeast life ext: 7.7; KCC2 sec1: 0.0102; KCC2 bumet counter: 0.0187*; KCC2 sec2: 0.0339; HEK counter1: 0.0143*; KCC2 retest ouab: 0.03*; HEK293 Tl flux2: inconclusive

How did CCOC(=O)c1sc(N2N=C(C)C(N=Nc3cccc(C)c3)C2=O)nc1C (stereo not drawn) do in these assays?
KCC2 mod: 21.9*; KCC2 sec1: 0.00666; KCC2 bumet counter: 0.0264*; KCC2 sec2: 0.0384*; HEK counter1: 0.0161*; KCC2 retest ouab: 0.0355*; HEK293 Tl flux2: 0.0185*

What do the screens show for `CCOC(=O)N/N=C(\CCC(=O)O)c1cccs1`?
KCC2 mod: 7.24*; KCC2 sec1: 0.00944; KCC2 bumet counter: 0.00586; KCC2 sec2: 0.0332; HEK counter1: 0.00751; KCC2 retest ouab: 0.02; HEK293 Tl flux2: 0.0105

What do the screens show for `CCOC(=O)CNC(=S)N(Cc1cccs1)C1CCCCC1`?
WT yeast gro inh: 14.9; KCC2 mod: 0.834; RAM inhibit: 0.2; Yeast growth inh: -19.1; Yeast life ext: 2.4

What do the screens show for `FC(F)(F)c1cccc(NCc2n[nH]c(=S)n2C2CCCCC2)c1`?
WT yeast gro inh: 10.5; KCC2 mod: 5.94*; RAM inhibit: 2.4; KCC2 sec1: 0.00898; KCC2 bumet counter: 0.0195*; KCC2 sec2: 0.0348; HEK counter1: inconclusive; KCC2 retest ouab: inconclusive; HEK293 Tl flux2: 0.0109

Results for COC(=O)c1c(-c2ccccc2)csc1NC(=O)c1ccco1 ?
WT yeast gro inh: -6.1; KCC2 mod: -0.0381; RAM inhibit: 2.7; Yeast growth inh: 0.6; Yeast life ext: -7.9

Results for Cc1cccc(OCc2nnc(SCc3cc(=O)n4cc(Br)ccc4n3)o2)c1 ?
WT yeast gro inh: -5.6; RAM inhibit: 4.0; Yeast growth inh: -25.1; Yeast life ext: -31.6

Results for O=C(COc1cccc(F)c1)N[C@@H](Cc1ccccc1)c1nc2ccccc2[nH]1 ?
WT yeast gro inh: 4.1; KCC2 mod: 1.44; RAM inhibit: 0.6; Yeast growth inh: -18.8; Yeast life ext: -1.3

What do the screens show for `CCOC(=O)C1=C(O)/C(=C/c2ccc(OCC(=O)O)c(OCC)c2)SC1=Nc1ccc(C)cc1`?
WT yeast gro inh: 19.3; KCC2 mod: -2.2; RAM inhibit: 7.1

What do the screens show for `Cc1cc(C)cc(NC(=S)NCCN(C2CCCCC2)C2CCCC2)c1`?
WT yeast gro inh: 38.0; KCC2 mod: 0.268; RAM inhibit: 0.4

Source: PubChem BioAssay
